From ChEMBL document CHEMBL3779787, “Amorfrutin C Induces Apoptosis and Inhibits Proliferation in Colon Cancer Cells through Targeting Mitochondria” (J Nat Prod, 2016)
Active and inactive are the calls of the source. The calls are words filed in the database; no cut-off is given here.

Columns and labels:
HT-29 [1] = assay: Induction of apoptosis in human HT-29 cells assessed as phosphatidylserine externalization at 20 uM after 48 hrs by annexin V-FLUOS/propidium iodide staining-based flow cytometry (reference value: 8%); type: functional
HT-29 [2] = assay: Downregulation of cyclin A2 expression in human HT-29 cells at 10 uM after 48 hrs by immunoblotting method; type: functional, cell-based
Method in brief: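 HT-29 exposed to 10 μM for 48 h; whole-cell lysates immunoblotted for the indicated proteins (total and cleaved PARP for the apoptosis line).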

MCF7 = assay: Antiproliferative activity against human MCF7 cells assessed as cellular DNA content after 96 hrs by CyQUANT NF fluorescence assay; type: functional, cell-based; conditions: MCF7, 96 h
Method in brief: (§1)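 Cells seeded at 750 (HT-29), 250 (PC-3) or 900 (T84, MCF7) cells/well, treated next day with concentration series for 72 h (HT-29, PC-3) or 96 h (T84, MCF7). Relative cell number from cellular DNA content by fluorescent DNA-binding dye. Variable-slope fit; efficiency = maximal inhibition (100% − Bottom) vs untreated; IC50 relative to the compound's own maximal efficiency.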

[3] = Antiproliferative activity against human PC3 cells assessed as cellular DNA content after 72 hrs by CyQUANT NF fluorescence assay; type: functional, cell-based; conditions: PC-3, 72 h; method in brief: as §1
HT-29 [4] = assay: Induction of cell cycle arrest in human HT-29 cells assessed as accumulation at G0/G1 phase at 10 uM by flow cytometry (reference value: 66%); type: functional
HT-29 [5] = assay: Induction of apoptosis in human HT-29 cells assessed as increase in caspase 9 activity at 30 uM after 2 hrs by luminescent assay relative to control; type: functional
Method in brief: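 HT-29 cells exposed to compound 2 h; effector/initiator caspase enzymatic activity measured by luminescent assays, normalized to control treatment; means ± SEM, n = 4.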

[6] = biological target: T1, Peroxisome proliferator-activated receptor gamma (Homo sapiens, UniProt P37231); assay: Competitive binding affinity to PPARgamma (unknown origin) by TR-FRET assay
T1 sequence (P37231 whole entry): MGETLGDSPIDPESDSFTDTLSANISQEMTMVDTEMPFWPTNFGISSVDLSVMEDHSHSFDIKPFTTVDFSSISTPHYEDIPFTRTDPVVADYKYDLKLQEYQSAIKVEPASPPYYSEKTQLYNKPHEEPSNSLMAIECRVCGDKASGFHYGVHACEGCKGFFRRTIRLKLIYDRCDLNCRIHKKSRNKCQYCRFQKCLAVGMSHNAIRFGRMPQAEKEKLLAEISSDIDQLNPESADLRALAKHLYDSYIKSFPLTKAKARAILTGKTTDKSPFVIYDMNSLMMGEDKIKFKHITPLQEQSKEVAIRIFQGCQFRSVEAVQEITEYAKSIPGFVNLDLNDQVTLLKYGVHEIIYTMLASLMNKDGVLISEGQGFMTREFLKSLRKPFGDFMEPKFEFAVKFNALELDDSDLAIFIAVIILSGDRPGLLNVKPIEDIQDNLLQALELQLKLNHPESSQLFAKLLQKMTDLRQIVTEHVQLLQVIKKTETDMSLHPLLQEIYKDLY

HT-29 [7] = assay: Induction of ROS generation in human HT-29 cells at 30 uM by CM-H2DCFDA staining-based fluorescence assay in presence of glutathione; type: functional, cell-based
Method in brief: (§2)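 HT-29 (15 000 cells/well) loaded with 50 μM CM-H2DCFDA in PBS for 30 min at 37 °C, washed, then 60 min in phenol red-free DMEM/F-12. 30 μM compound added alone or with NAC 1 mM, GSH 2.5 mM, D3T 25 μM, α-tocopherol 50 μM or ascorbic acid 500 μM. Fluorescence 485/530 nm read kinetically at 37 °C for 22 h; area under curve; means ± SEM, n = 7.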

HT-29 [8] = assay: Induction of ROS generation in human HT-29 cells at 30 uM by CM-H2DCFDA staining-based fluorescence assay in presence of ascorbic acid; type: functional, cell-based; method in brief: as §2
HT-29 [9] = assay: Antiproliferative activity against human HT-29 cells assessed as cellular DNA content at 20 uM after 48 hrs by CyQUANT NF fluorescence assay in presence of N-acetylcysteine; type: functional, cell-based
Method in brief: (§3)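 HT-29 given concentration series of test compound with or without antioxidant (NAC 1 mM, GSH 2.5 mM, D3T 25 μM, α-tocopherol 50 μM, ascorbic acid 500 μM) for 48 h. Relative cell number from DNA-binding fluorescent dye; means ± SD, n = 4.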

HT-29 [10] = assay: Antiproliferative activity against human HT-29 cells assessed as cellular DNA content at 20 uM after 48 hrs by CyQUANT NF fluorescence assay in presence of glutathione; type: functional, cell-based; method in brief: as §3
HT-29 [11] = assay: Antiproliferative activity against human HT-29 cells assessed as cellular DNA content at 20 uM after 48 hrs by CyQUANT NF fluorescence assay in presence of alpha-tocopherol; type: functional, cell-based; method in brief: as §3
HT-29 [12] = assay: Induction of apoptosis in human HT-29 cells at 30 uM after 24 hrs by annexin V-FLUOS/propidium iodide staining-based flow cytometry in presence of glutathione; type: functional, cell-based
Method in brief: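 HT-29 cells co-incubated 24 h with 30 μM compound and antioxidant: glutathione 2.5 mM, α-tocopherol 50 μM, or ascorbic acid 500 μM. Phosphatidylserine externalization measured by annexin V-FLUOS/propidium iodide staining and flow cytometry. Means ± SEM, n = 3.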

HT-29 [13] = assay: Increase in extracellular acidification rate in human HT-29 cells at 10 uM measured for 20 to 150 mins by time-resolved fluorescence assay; type: functional
Method in brief: (§4)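 HT-29 seeded 80 000 cells/well, held overnight at 37 °C without CO2. Low-buffering medium (1 mM PBS pH 7.4, 20 mM glucose, salts) with pH-sensitive lifetime probe, unsealed wells. Time-resolved fluorescence at 37 °C for 200 min, lifetime converted to pH. Acidification rate (H+ change/min) taken over 20–150 min; means ± SEM, n = 8.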

HT-29 [14] = assay: Increase in extracellular acidification rate in human HT-29 cells at 2 uM measured for 20 to 150 mins by time-resolved fluorescence assay; type: functional; method in brief: as §4
HT-29 [15] = assay: Increase in extracellular acidification rate in human HT-29 cells at 10 uM measured for 20 to 150 mins by time-resolved fluorescence assay relative to control; type: functional
Method in brief: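 HT-29 cells seeded 80 000/well, incubated overnight at 37 °C without CO2. Washed and loaded with pH-sensitive time-resolved fluorescence probe in low-buffering medium (1 mM PBS pH 7.4, 20 mM glucose, salts), 10 min at 37 °C, then compound added, wells unsealed. Read 200 min at 37 °C; lifetime converted to pH, rate taken 20–150 min as H+ change/min; n = 8.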

HT-29 [16] = assay: Antiproliferative activity against human HT-29 cells assessed as cellular DNA content after 72 hrs by CyQUANT NF fluorescence assay in presence of cisplatin; type: functional, cell-based
Method in brief: (§5)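 HT-29 exposed 72 h to concentration series of mixtures at ratios 7:0 through 0:7 with the partner drug. Relative cell number from DNA-content fluorescence. IC70 = concentration giving 70% inhibition of total cells (means ± SD, n = 4); isobolograms by Loewe additivity, CI(M) = IC70(Mx)/IC70(x) + IC70(My)/IC70(y).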

HT-29 [17] = assay: Antiproliferative activity against human HT-29 cells assessed as cellular DNA content after 72 hrs by CyQUANT NF fluorescence assay in presence of irinotecan; type: functional, cell-based; method in brief: as §5

## COc1c(CC=C(C)C)c(O)c(C(=O)O)c(CCc2ccccc2)c1CC=C(C)C
HT-29 [1]
  Activity: 44%
HT-29 [2]
  Activity: Active
MCF7
  IC50: 14 µM
[3]
  IC50: 16 µM
HT-29 [4]
  Activity: 89%
HT-29 [5]
  fold change (FC): 3
[6]
  Ki: 0.7 µM
HT-29 [7]
  Activity: inactive
HT-29 [8]
  Activity: inactive
HT-29 [9]
  Activity: Active
HT-29 [10]
  Activity: Active
HT-29 [11]
  Activity: Active
HT-29 [12]
  Activity: Active
HT-29 [13]
  Activity: 2.9 ×10⁻⁹ /min
HT-29 [14]
  Activity: 1.5 ×10⁻⁹ /min
HT-29 [15]
  fold change (FC): 6
HT-29 [16]
  Activity: Active
HT-29 [17]
  Activity: Active
